Broadly, the GI50 is the concentration giving 50% growth inhibition. A high value points to lower sensitivity of the cells.

Data set [1] in a line: Growth inhibition of mouse BAF3 cells after 72 hrs by CellTiter-Glo or CCK-8 assay. Format: cell-based. The method in brief:
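Isogenic murine BaF3 cells transformed with TEL-fused kinases, whose proliferation depends on the fused kinase, were used. Parental BaF3 cells served as the general selectivity counter-screen. The anti-proliferative read-out was reported as GI50.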
(Cellular ATP, detected with luciferase, serves as a proxy for viable cell number.)

Data set [2] has as its target T1, Cytoplasmic tyrosine-protein kinase BMX (Homo sapiens) (UniProt P51813).
T1 sequence (whole entry): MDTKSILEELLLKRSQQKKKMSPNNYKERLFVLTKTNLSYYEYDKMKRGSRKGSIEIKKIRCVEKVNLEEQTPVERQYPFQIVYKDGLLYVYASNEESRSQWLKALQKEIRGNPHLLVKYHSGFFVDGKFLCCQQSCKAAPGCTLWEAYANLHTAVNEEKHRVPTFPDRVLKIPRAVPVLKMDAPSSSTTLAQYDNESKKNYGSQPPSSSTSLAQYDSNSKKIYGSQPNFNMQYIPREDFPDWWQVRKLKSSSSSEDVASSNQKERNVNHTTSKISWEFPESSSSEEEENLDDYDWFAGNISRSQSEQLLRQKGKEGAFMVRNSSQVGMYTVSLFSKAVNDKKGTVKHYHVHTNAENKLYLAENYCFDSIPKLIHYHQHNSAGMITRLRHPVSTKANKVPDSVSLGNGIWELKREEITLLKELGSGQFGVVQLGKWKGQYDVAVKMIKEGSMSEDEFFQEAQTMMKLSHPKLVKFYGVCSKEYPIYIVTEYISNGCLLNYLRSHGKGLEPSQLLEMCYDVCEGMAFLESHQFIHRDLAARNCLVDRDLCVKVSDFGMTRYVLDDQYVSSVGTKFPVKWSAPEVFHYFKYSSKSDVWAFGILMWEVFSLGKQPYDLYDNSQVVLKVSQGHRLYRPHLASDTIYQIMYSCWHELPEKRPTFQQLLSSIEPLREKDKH

On to `C=CC(=O)Nc1cc(Nc2ncc3c(n2)N(C)C(=O)N(c2cc(NC(=O)c4ccc5c(c4)OCCO5)ccc2C)C3)ccc1C`, for which the GI50 at 72 h in data set [1] is > 10 µM. Besides, the GI50 in data set [2] was > 10 µM.
Take `C=CC(=O)Nc1cc(Nc2ncc(C(=O)Nc3cc(C(=O)Nc4cccc(C(F)(F)F)c4)ccc3C)c(NC)n2)ccc1C`: in data set [1], the GI50 at 72 h was determined as 4.9 µM. Also, the concentration for 50% growth inhibition (GI50) in data set [2] turned out to be 0.008 µM.
With `C=CC(=O)Nc1cc(Nc2ncc3c(n2)N(C)C(=O)N(c2cc(NC(=O)[C@@H](N)CCC(=O)OC(C)(C)C)ccc2C)C3)ccc1C`, the GI50 at 72 h in data set [1] is > 10 µM. For the same molecule, in data set [2], it took 8.35 µM to inhibit growth by half (GI50).
In data set [1], `Cc1ccc(Nc2ncc3c(n2)N(C)C(=O)N(c2cc(NC(=O)c4cccc(C(F)(F)F)c4)ccc2C)C3)cn1` displayed a GI50 at 72 h of 0.12 µM.
Consider `C=CC(=O)Nc1cc(Nc2ncc3c(n2)N(C)C(=O)N(c2cc(NC(=O)[C@@H](N)Cc4cc5ccccc5[nH]4)ccc2C)C3)ccc1C`, for which, in data set [1], the GI50 at 72 h was > 10 µM. Also, the GI50 in data set [2] was > 10 µM.
Regarding `C=CC(=O)Nc1cc(Nc2ncc(C(=O)Nc3cc(NC(=O)c4ccc5c(c4)OCO5)ccc3C)c(NC)n2)ccc1C`, the concentration for 50% growth inhibition (GI50) at 72 h in data set [1] was > 10 µM. Also, it took 1.08 µM to inhibit growth in data set [2] by half (GI50).
Turning to `C=CC(=O)Nc1cc(Nc2ncc(C(=O)Nc3cc(NC(=O)c4ccc(OC)c(OC)c4)ccc3C)c(NC)n2)ccc1C`, the GI50 at 72 h in data set [1] is > 10 µM. The GI50 in data set [2] stood at 1 µM.
`C=CC(=O)Nc1cc(Nc2ncc3c(n2)N(C)C(=O)N(c2cc(NC(=O)c4cc(C)ccc4F)ccc2C)C3)ccc1C`: in data set [1], the GI50 at 72 h was > 10 µM. Further, the concentration for 50% growth inhibition (GI50) in data set [2] came to 0.031 µM.
Take `C=CC(=O)Nc1cc(Nc2ncc3c(n2)N(C)C(=O)N(c2cc(NC(=O)c4ccc5c(c4)CCCC5)ccc2C)C3)ccc1C`: the GI50 at 72 h in data set [1] is > 10 µM.
Regarding `C=CC(=O)Nc1cc(Nc2ncc(C(=O)Nc3cc(NC(=O)c4cccc(OC)c4)ccc3C)c(NC)n2)ccc1C`, the GI50 at 72 h in data set [1] is > 10 µM. For the same molecule, in data set [2], halving of growth (GI50) required 6 µM.
Consider `C=CC(=O)Nc1cc(Nc2ncc(C(=O)Nc3cc(NC(=O)c4ccc(OC)cc4)ccc3C)c(NC)n2)ccc1C`, for which the GI50 at 72 h in data set [1] is > 10 µM. Growth in data set [2] was halved (GI50) at 1.1 µM.
Take `C=CC(=O)Nc1cc(Nc2ncc3c(n2)N(C)C(=O)N(c2cc(NC(=O)[C@H]4CC[C@H](CCCC)CC4)ccc2C)C3)ccc1C`: in data set [1], it took 5.08 µM to inhibit growth by half (GI50 at 72 h). In data set [2], this molecule registered a GI50 of 2.49 µM.
As to `C=CC(=O)Nc1cc(Nc2ncc3c(n2)N(C)C(=O)N(c2cc(NC(=O)[C@@H](N)Cc4ccccc4)ccc2C)C3)ccc1C`, the GI50 at 72 h in data set [1] is > 10 µM.
The same measure, in the same setting: the result for `C=CC(=O)Nc1cc(Nc2ncc3c(n2)N(C)C(=O)N(c2cc(NC(=O)c4cccc(C(F)(F)F)c4)ccc2C)C3)ccc1C` reads 0.74 µM.
As for `C=CC(=O)Nc1cc(Nc2ncc(C(=O)Nc3cc(NC(=O)c4ccccc4OC)ccc3C)c(NC)n2)ccc1C`, in data set [1], the GI50 at 72 h is > 10 µM. The GI50 in data set [2] came to 0.67 µM.
As for `C=CC(=O)Nc1cc(Nc2ncc3c(n2)N(C)C(=O)N(c2cc(NC(=O)c4ccccc4OC)ccc2C)C3)ccc1C`, the concentration for 50% growth inhibition (GI50) at 72 h in data set [1] is > 10 µM. This molecule registered a GI50 in data set [2] of 3.01 µM.
`C=CC(=O)Nc1cc(Nc2ncc(C(=O)Nc3cc(NC(=O)c4ccc5c(c4)OCCO5)ccc3C)c(NC)n2)ccc1C`: the GI50 at 72 h in data set [1] is > 10 µM. In addition, the GI50 in data set [2] was found to be 0.155 µM.
With `C=CC(=O)Nc1cc(Nc2ncc3c(n2)N(C)C(=O)N(c2cc(NC(=O)c4c(C)cccc4F)ccc2C)C3)ccc1C`, the GI50 at 72 h in data set [1] is > 10 µM. Besides, in data set [2], the GI50 came out at 2.78 µM.
For `C=CC(=O)Nc1cc(Nc2ncc3c(n2)N(C)C(=O)N(c2cc(NC(=O)c4ccc(OC)c(OC)c4)ccc2C)C3)ccc1C`, the GI50 at 72 h in data set [1] came to 8.13 µM. In addition, the concentration for 50% growth inhibition (GI50) in data set [2] was determined as 0.24 µM.
Consider `C=CC(=O)Nc1cc(Nc2ncc3c(n2)N(C)C(=O)N(c2cc(NC(=O)c4ccc5c(c4)OCO5)ccc2C)C3)ccc1C`, for which the GI50 at 72 h in data set [1] was > 10 µM. The same molecule had a GI50 in data set [2] of 0.23 µM.
For `C=CC(=O)Nc1cc(Nc2ncc3c(n2)N(C)C(=O)N(c2cc(NC(=O)[C@H]4CC[C@H](C(C)C)CC4)ccc2C)C3)ccc1C`, the GI50 at 72 h in data set [1] is > 10 µM. The molecule further showed a 50% growth inhibitory concentration (GI50) in data set [2] of 5.28 µM.
For `C=CC(=O)Nc1cc(Nc2ncc3c(n2)N(C)C(=O)N(c2cc(NC(=O)c4cc(OC)cc(OC)c4)ccc2C)C3)ccc1C`, in data set [1], the GI50 at 72 h was > 10 µM. The same molecule had a GI50 in data set [2] of 0.69 µM.
The corresponding values for `C=CC(=O)Nc1cc(Nc2ncc3c(n2)N(C)C(=O)N(c2cc(NC(=O)c4cc(C(F)(F)F)cc(C(F)(F)F)c4)ccc2C)C3)ccc1C` are > 10 µM and 0.78 µM.
Consider `C=CC(=O)Nc1cc(Nc2ncc3c(n2)N(C)C(=O)N(c2cc(NC(=O)c4ccc(C)c(C(F)(F)F)c4)ccc2C)C3)ccc1C`, for which the GI50 at 72 h in data set [1] was > 10 µM. Besides, the GI50 in data set [2] came out at 1.24 µM.
Take `C=CC(=O)Nc1cc(Nc2ncc3c(n2)N(C)C(=O)N(c2cc(NC(=O)[C@@H](N)CC(C)C)ccc2C)C3)ccc1C`: the GI50 at 72 h in data set [1] is > 10 µM. In data set [2], this molecule registered a GI50 of 0.13 µM.
`C=CC(=O)Nc1cc(Nc2ncc3c(n2)N(C)C(=O)N(c2cc(NC(=O)c4cc(OC)c(OC)c(OC)c4)ccc2C)C3)ccc1C`: the GI50 at 72 h in data set [1] was > 10 µM. Also, growth in data set [2] was halved (GI50) at 5.93 µM.
Consider `C=CC(=O)Nc1cc(Nc2ncc(C(=O)Nc3cc(NC(=O)c4cc(OC)cc(OC)c4)ccc3C)c(NC)n2)ccc1C`, for which the GI50 at 72 h in data set [1] is > 10 µM. This molecule gave a GI50 in data set [2] of 0.119 µM.
`C=CC(=O)Nc1cc(Nc2ncc3c(n2)N(C)C(=O)N(c2cc(NC(=O)[C@H]4CC[C@H](CCC)CC4)ccc2C)C3)ccc1C`: the GI50 at 72 h in data set [1] worked out at 7.4 µM. For the same molecule, the GI50 in data set [2] is 0.64 µM.
With `C=CC(=O)Nc1cc(Nc2ncc(C(=O)Nc3cc(NC(=O)c4cc(C)ccc4F)ccc3C)c(NC)n2)ccc1C`, in data set [1], the GI50 at 72 h is > 10 µM. This molecule came in with a GI50 in data set [2] of 0.044 µM.
Regarding `C=CC(=O)Nc1cc(Nc2ncc3c(n2)N(C)C(=O)N(c2cc(NC(=O)c4ccc(OC)cc4OC)ccc2C)C3)ccc1C`, the GI50 at 72 h in data set [1] is > 10 µM. Growth in data set [2] was halved (GI50) at 2.74 µM.
Regarding `C=CC(=O)Nc1cc(Nc2ncc3c(n2)N(C)C(=O)N(c2cc(NC(=O)c4ccc(N(C)C)cc4)ccc2C)C3)ccc1C`, the GI50 at 72 h in data set [1] is > 10 µM. The molecule further showed a GI50 in data set [2] of 1.03 µM.
Regarding `C=CC(=O)Nc1cc(Nc2ncc3c(n2)N(C)C(=O)N(c2cc(NC(=O)[C@H]4CC[C@H](C(F)(F)F)CC4)ccc2C)C3)ccc1C`, the GI50 at 72 h in data set [1] was > 10 µM. The molecule further showed a concentration for 50% growth inhibition (GI50) in data set [2] of 5.9 µM.
With `C=CC(=O)Nc1cc(Nc2ncc3c(n2)N(C)C(=O)N(c2cc(NC(=O)c4ccc(OC)cc4)ccc2C)C3)ccc1C`, the concentration for 50% growth inhibition (GI50) at 72 h in data set [1] was > 10 µM. The same molecule yielded a GI50 in data set [2] of 1.07 µM.
Turning to `C=CC(=O)Nc1cc(Nc2ncc3c(n2)N(C)C(=O)N(c2cc(NC(=O)c4cc(OC)ccc4OC)ccc2C)C3)ccc1C`, the GI50 at 72 h in data set [1] is > 10 µM. This molecule also showed a 50% growth inhibitory concentration (GI50) in data set [2] of 3 µM.
`C=CC(=O)Nc1cc(Nc2ncc(C(=O)Nc3cc(C(=O)Nc4cc(OC)c(OC)c(OC)c4)ccc3C)c(NC)n2)ccc1C`: the GI50 at 72 h in data set [1] was > 10 µM. This molecule showed a 50% growth inhibitory concentration (GI50) in data set [2] of 0.098 µM.
For the molecule `C=CC(=O)Nc1cc(Nc2ncc3c(n2)N(C)C(=O)N(c2cc(NC(=O)[C@H]4CC[C@H](C)CC4)ccc2C)C3)ccc1C`, halving of growth in data set [1] (GI50 at 72 h) required 8.81 µM. Moreover, the GI50 in data set [2] was determined as 2.28 µM.

The record behind these values is ChEMBL document CHEMBL4007402 (J Med Chem, 2017).
